The conditions of data set [1]: single oral dose of radiolabeled fedratinib ref 21; cited from earlier work.
Another data set deals with JAK1 (Homo sapiens, UniProt P23458). As to the kind of experiment: Kinase-Glo Max kinase assay, purified enzyme. The format is biochemical.
The next data set concerns the target T1, JAK3 (Homo sapiens, UniProt P52333).
T1 sequence (P52333 1-1124): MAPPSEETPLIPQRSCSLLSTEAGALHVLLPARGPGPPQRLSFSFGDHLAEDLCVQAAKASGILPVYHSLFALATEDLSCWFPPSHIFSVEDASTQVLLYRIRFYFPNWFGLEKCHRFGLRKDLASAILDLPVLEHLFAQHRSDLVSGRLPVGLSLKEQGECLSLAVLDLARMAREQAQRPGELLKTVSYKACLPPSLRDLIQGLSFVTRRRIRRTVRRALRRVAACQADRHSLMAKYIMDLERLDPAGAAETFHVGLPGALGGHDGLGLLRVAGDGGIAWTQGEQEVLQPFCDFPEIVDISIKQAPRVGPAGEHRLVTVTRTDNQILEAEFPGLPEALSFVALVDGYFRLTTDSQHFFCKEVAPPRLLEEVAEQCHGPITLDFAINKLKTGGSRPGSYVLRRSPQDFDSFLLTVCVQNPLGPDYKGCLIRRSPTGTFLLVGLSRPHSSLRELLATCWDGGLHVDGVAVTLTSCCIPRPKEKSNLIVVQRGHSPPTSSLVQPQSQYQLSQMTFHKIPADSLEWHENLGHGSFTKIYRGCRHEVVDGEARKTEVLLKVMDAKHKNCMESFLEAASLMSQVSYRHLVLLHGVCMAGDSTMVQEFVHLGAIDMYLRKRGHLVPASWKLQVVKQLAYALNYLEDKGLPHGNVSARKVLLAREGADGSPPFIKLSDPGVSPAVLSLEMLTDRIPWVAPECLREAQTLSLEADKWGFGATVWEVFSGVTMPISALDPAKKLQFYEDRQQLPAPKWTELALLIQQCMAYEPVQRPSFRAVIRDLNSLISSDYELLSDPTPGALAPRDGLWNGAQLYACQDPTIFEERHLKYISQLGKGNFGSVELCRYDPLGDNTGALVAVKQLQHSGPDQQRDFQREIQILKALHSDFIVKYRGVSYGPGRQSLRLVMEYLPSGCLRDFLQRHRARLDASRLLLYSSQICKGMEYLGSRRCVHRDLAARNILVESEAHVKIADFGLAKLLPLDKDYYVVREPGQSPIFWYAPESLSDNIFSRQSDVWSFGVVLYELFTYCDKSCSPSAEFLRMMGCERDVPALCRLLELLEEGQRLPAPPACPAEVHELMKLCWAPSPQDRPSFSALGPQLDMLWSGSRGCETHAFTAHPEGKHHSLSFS
As to the kind of experiment: Kinase-Glo Max kinase assay, purified enzyme. The format is biochemical. (In general: Kinase-Glo measures the ATP left after a reaction by luminescence.)

Data set [2] in a line: Pharmacokinetic study in mice. The format is in vivo. An outline of the steps:
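Female C57BL/6 mice (6–8 weeks) were dosed orally at 10 mg/kg in the pH-adjusted beta-cyclodextrin/hyaluronic acid/PBS vehicle. Sacrifice at 0.5, 2, 4, 12 and 24 h; cardiac blood for plasma; intestinal tissue homogenized in PBS to 10%; intestinal contents homogenized in PBS. Parent and metabolite were measured by LC-MS/MS (C18, 0.1% formic acid water/acetonitrile gradient, 0.4 ml/min). Detection limit 2 ng/ml or 2 ng/g. n = 3, mean ± SD.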

Data set [3] in a line: In vivo metabolite identification by LC-MS in plasma, colon and feces. The conditions noted are these: mice, 10 mg/kg MMT3-72 orally, 6 h.
A further data set deals with TYK2 (Homo sapiens, UniProt P29597). As to the kind of experiment: Kinase-Glo Max kinase assay, purified enzyme. The format is biochemical.
TYK2, sequence (P29597 whole entry): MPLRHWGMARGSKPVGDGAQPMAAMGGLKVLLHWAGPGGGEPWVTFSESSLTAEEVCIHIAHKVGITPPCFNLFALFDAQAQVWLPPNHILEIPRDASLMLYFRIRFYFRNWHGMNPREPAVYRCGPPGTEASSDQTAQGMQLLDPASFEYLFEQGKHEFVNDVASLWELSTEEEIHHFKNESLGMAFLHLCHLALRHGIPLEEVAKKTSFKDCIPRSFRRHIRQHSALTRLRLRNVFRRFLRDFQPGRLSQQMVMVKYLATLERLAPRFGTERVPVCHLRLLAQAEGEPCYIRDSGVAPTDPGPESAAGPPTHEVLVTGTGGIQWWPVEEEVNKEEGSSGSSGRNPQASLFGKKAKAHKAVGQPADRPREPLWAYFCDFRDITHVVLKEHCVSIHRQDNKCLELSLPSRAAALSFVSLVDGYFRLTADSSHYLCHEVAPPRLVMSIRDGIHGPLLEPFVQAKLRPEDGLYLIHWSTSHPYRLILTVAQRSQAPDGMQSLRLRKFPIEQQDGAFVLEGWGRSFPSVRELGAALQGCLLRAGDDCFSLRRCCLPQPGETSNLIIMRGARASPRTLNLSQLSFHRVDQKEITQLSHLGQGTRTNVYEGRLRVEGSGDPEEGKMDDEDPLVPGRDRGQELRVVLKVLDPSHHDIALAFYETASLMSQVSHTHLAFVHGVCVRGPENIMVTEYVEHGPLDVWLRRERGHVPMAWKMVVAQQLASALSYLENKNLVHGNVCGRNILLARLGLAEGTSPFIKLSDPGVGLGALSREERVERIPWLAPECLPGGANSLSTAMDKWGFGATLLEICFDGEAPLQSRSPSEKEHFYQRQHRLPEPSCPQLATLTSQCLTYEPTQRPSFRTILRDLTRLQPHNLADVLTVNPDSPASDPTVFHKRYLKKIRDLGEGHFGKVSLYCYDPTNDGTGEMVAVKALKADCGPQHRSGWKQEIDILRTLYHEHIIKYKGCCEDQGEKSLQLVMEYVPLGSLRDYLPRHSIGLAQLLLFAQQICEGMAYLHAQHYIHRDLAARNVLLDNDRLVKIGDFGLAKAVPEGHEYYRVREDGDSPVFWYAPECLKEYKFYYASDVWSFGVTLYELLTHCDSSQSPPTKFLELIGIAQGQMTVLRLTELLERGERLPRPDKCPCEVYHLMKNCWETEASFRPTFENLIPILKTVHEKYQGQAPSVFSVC
The test system of data set [4] is DSS-induced colitis. The data set is described as follows: DSS-induced colitis in mice: DAI score, colon length. The conditions noted are these: for improvement of DAI score or disease severity: 1 mg/kg orally every other day; for mice that developed moderate colitis / mice that developed severe colitis: n = 10. The format is in vivo. A digest of the protocol: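 Female C57BL/6 mice (6–8 weeks), randomized; 3% DSS in distilled water for 5 days, with water-only controls. Test compound or reference JAK inhibitor was given by oral gavage every other day in a pH-adjusted vehicle (80% v/v beta-cyclodextrin:water 1:4, 15% hyaluronic acid, 5% PBS); vehicle-only group. Stool consistency and occult blood were scored daily as DAI 0–3. Colon length was measured at sacrifice on day 5. Mean ± SD; ANOVA with Tukey.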

Data set [5] can be described thus: In vitro conversion of MMT3-72 to MMT3-72-M2 by colon contents. The format is in vitro ADME, mice. A digest of the protocol:
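Fresh colon contents from female C57BL/6 mice (6–8 weeks) were suspended at 10% (w/v) in PBS as an azoreductase source, or boiled to deactivate. Test compound at 0.1 mM final was shaken at 1000 rpm, 37 °C. Aliquots at 0, 1, 2, 4, 6, 24 and 48 h were diluted 10-fold and extracted with acetonitrile. Parent and released metabolite were quantified by LC-MS/MS.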

A further data set concerns the target JAK2 (Homo sapiens, UniProt O60674). As to the kind of experiment: Kinase-Glo Max kinase assay, purified enzyme. The format is biochemical.
Data set [6] has as its system DSS-induced colitis. The data set is described as follows: H&E staining of colon tissues, DSS-induced colitis. The format is in vivo, mice.
The test system of a further data set is phosphorylation of STAT3. The data set is described as follows: Western blot of colon tissues: STAT3 and phosphorylated STAT3. The format is in vivo, mice. The conditions noted are these: DSS-induced colitis, oral MMT3-72. An outline of the steps:
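Colon tissue came from the DSS colitis study. It was rinsed in cold PBS, homogenized in RIPA buffer, sonicated and centrifuged; protein was measured by BCA. 200 μg total protein per group underwent SDS electrophoresis and transfer to PVDF. Blots were probed overnight at 4 °C with antibodies to JAK2, STAT3, phospho-STAT3 (Tyr705) and GAPDH, then HRP secondary for 1 h at room temperature, and imaged.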
Background: In western blotting, separated proteins are transferred to a membrane and probed.

[7] abbreviates: 10 mg/kg orally every other day.

Molecules are shown by their SMILES. Where “and” joins values, the source holds several entries; their conditions need not be identical. Identical values can stand only once. Entries after “also recorded” stand apart in the source; their conditions may differ. Some results are limits rather than exact numbers.

JAK1, sequence (P23458 whole entry): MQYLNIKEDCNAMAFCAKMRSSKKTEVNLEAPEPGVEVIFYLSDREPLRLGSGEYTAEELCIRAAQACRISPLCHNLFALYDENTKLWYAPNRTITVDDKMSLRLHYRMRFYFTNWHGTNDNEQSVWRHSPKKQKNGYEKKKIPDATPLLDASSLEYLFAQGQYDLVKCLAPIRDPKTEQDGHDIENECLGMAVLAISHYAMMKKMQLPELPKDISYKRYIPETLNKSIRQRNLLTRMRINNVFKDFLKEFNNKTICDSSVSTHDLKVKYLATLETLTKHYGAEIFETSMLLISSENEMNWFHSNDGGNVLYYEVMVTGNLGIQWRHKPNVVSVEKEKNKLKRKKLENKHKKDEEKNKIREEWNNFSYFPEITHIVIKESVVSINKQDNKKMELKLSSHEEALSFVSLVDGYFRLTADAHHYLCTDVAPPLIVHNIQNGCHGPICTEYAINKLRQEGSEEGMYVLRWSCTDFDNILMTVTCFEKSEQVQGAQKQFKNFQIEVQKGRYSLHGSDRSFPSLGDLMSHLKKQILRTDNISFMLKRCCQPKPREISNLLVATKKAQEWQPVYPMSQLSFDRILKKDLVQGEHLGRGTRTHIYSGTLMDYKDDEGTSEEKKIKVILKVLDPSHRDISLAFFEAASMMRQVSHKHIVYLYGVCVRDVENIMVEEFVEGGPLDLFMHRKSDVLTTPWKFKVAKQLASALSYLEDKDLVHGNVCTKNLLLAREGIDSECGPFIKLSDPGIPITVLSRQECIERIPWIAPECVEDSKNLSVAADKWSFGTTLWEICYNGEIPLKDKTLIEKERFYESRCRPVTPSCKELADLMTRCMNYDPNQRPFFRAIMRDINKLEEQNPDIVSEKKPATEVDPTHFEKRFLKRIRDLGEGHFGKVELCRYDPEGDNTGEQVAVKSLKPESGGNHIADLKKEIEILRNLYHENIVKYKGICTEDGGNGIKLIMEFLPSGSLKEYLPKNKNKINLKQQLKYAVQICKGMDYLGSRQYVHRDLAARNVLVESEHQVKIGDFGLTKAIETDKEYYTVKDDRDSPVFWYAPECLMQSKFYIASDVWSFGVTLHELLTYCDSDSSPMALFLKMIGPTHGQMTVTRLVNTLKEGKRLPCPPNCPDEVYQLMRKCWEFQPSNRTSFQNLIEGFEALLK
JAK2, sequence (O60674 whole entry): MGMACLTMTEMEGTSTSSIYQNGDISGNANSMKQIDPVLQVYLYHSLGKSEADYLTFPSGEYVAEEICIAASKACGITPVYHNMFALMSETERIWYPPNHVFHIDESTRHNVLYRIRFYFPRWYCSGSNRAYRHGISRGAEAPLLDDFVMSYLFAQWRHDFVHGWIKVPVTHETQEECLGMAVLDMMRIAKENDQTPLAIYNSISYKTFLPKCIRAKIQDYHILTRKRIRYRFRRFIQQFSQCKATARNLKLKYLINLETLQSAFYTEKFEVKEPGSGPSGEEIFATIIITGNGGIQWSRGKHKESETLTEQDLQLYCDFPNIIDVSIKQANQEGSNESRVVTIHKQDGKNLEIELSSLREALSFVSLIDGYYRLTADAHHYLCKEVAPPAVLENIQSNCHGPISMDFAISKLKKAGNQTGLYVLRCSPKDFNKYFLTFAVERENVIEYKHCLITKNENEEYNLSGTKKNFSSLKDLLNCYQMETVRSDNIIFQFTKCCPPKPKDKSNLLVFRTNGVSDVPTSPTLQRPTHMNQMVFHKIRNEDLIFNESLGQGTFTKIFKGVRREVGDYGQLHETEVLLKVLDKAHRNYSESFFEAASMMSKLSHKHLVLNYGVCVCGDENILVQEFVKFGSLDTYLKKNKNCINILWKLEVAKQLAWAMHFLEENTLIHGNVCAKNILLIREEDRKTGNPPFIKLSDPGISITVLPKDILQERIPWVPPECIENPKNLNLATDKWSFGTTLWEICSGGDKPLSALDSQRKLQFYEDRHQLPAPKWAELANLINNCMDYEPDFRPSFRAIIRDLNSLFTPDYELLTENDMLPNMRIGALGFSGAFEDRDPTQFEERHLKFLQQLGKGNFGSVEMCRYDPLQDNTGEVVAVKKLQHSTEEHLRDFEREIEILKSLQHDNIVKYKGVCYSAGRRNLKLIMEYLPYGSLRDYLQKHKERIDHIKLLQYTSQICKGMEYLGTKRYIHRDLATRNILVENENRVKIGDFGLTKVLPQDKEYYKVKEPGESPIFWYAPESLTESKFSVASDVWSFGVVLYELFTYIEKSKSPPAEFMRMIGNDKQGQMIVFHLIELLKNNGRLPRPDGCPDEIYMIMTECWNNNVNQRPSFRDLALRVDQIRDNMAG

As to `Cc1cnc(Nc2ccc(OCCN3CCCC3)cc2)nc1Nc1cccc(S(=O)(=O)NC(C)(C)C)c1` [fedratinib], in data set [1], the “excreted in feces unchanged” value is 23% and the “fedratinib-derived radioactivity excreted in feces” value is given as around 77%.

As usually defined, the IC50 is the concentration needed to halve the response being measured. Regarding `Cc1cnc(Nc2ccc(OCCOc3ccc(/N=N/c4ccc(C(=O)NCCC(=O)O)cc4)cc3C(=O)O)cc2)nc1Nc1cccc(S(=O)(=O)NC(C)(C)C)c1` [MMT3-72, (E)-2-(2-(4-((4-((3-(N-(tertbutyl)sulfamoyl)phenyl)amino)-5-methylpyrimidin-2-yl)amino)phenoxy)ethoxy)-5-((4-((2-carboxyethyl)carbamoyl)phenyl)diazenyl)benzoic acid], the concentration for half-maximal inhibition (IC50) is 368 nM on JAK1 (Enzyme IC50 JAK1, 0.1 mM ATP); 5.24 µM against JAK3; 4700 nM at TYK2 (Enzyme IC50 TYK2, 0.1 mM ATP); 630 nM on JAK2 (Enzyme IC50 JAK2, 0.1 mM ATP). Moreover, the “detection in colon/GI tissue or systemic circulation/plasma” value in [2] (mice, 10 mg/kg MMT3-72 orally) is on record as “not detected”. In [3], the “where detected (plasma, colon tissues, feces), in words” value was “only detected in the feces”. Further, in the data set on DSS-induced colitis [4], the “improvement of DAI score or disease severity” value is on record as “did not improve DAI score or disease severity”. The “improvement of DAI score vs DSS-induced colitis” value in the data set with DSS-induced colitis [4] (5 mg/kg orally every other day) amounted to 5 fold; in the data set on DSS-induced colitis [4] (setting [7]) it was 10 fold. In addition, the “mice that developed moderate colitis” value in the data set on DSS-induced colitis [4] (5 mg/kg) is listed as 10%; in the data set with DSS-induced colitis [4] (10 mg/kg) it was “no mice”. Further, the “mice that developed severe colitis” value in the data set on DSS-induced colitis [4] (5 mg/kg) and in the data set on DSS-induced colitis [4] (10 mg/kg) was “no mice” each time. In addition, the “recovery of colon length from DSS-induced colitis” value in the data set with DSS-induced colitis [4] (10 mg/kg) is recorded as “recovered the colon length”. Moreover, the “stability in heat-deactivated colon contents” value in [5] (boiled colon contents, aqueous environment) was “most MMT3-72 remained intact”. Also, the MMT3-72 metabolized entry in data set [5] (fresh colon contents, within 48 h of incubation) was “more than 90%”. Also, the “epithelial loss and infiltration of immune cells (H&E)” value in the data set on DSS-induced colitis [6] (5 mg/kg) was “reduced epithelial loss and decreased infiltration of immune cells”; with DSS-induced colitis [6] (10 mg/kg), “reduced epithelial loss and decreased infiltration of immune cells”. Also, in the data set with phosphorylation of STAT3, the “phosphorylation of STAT3 in colon tissue” value is “effectively inhibit the phosphorylation of STAT3; also recorded: inhibited the phosphorylation of STAT3”.

Turning to `Cc1cnc(Nc2ccc(OCCO)cc2)nc1Nc1cccc(S(=O)(=O)NC(C)(C)C)c1` [MMT3-72-M2, N-(tert-butyl)-3-((2-((4-(2-hydroxyethoxy)phenyl)amino)-5methylpyrimidin-4-yl)amino)benzenesulfonamide], the half-maximal inhibitory concentration (IC50) against JAK1 (Enzyme IC50 JAK1, 0.1 mM ATP) is 10.8 nM; against JAK1 (IC50 JAK1 expressed in ng/ml, converted from nM) it was around 10.6 nM; against JAK3 it was 0.329 µM; against TYK2 (Enzyme IC50 TYK2, 0.1 mM ATP), 91.6 nM; on TYK2 (IC50 TYK2 expressed in ng/ml, converted from nM), around 89.3 nM; at JAK2 (Enzyme IC50 JAK2, 0.1 mM ATP) it was 26.3 nM. The molecule further showed a 50% inhibitory concentration (IC50) at JAK2 (IC50 JAK2 expressed in ng/ml, converted from nM) of around 25.7 nM. The concentration at 12 h in data set [2] (female, C57BL/6, mouse, colon tissue, po, 10 mg/kg) is 131 ng/g and ~285 nM. The “duration of effective concentrations in colon tissue” value in data set [2] (mice, 10 mg/kg MMT3-72 orally) stood at 12 h. This molecule also displayed a Cmax in plasma in data set [2] (mice, 10 mg/kg MMT3-72 orally, 10 mg/kg) below 8 ng/mL. The “time after which undetectable in plasma” value in data set [2] (mice, 10 mg/kg MMT3-72 orally, limit of detection 2 ng/ml) is reported as 4 h. The “where detected (plasma, colon tissues, feces), in words” value in data set [3] is “only detected in the colon tissues and the feces with limited detection in the plasma”. For the same molecule, in data set [5] (fresh colon contents), the “formation of MMT3-72-M2 from MMT3-72” value is “readily converted from MMT3-72”.

As to `C[C@@H]1CCN(C(=O)CC#N)C[C@@H]1N(C)c1ncnc2[nH]ccc12` [tofacitinib, reference compound], the “improvement of DAI score or disease severity” value in the data set with DSS-induced colitis [4] is on record as “did not improve DAI score or disease severity”. Further, the figures for the “improvement of DAI score vs DSS-induced colitis” value in the data set on DSS-induced colitis [4] (5 mg/kg orally every other day) and with DSS-induced colitis [4] (setting [7]) were “did not show any improvement in DAI score” and “showed improvement in DAI score”, respectively. Further, the “recovery of colon length from DSS-induced colitis” value with DSS-induced colitis [4] (10 mg/kg) is reported as “recovered the colon length”. Also, in the data set on DSS-induced colitis [4] (10 mg/kg), the “mice that developed severe colitis” value is given as 10%. In addition, the “epithelial loss and infiltration of immune cells (H&E)” value in the data set on DSS-induced colitis [6] (5 mg/kg) is “did not show improvement in epithelial cell loss and infiltration of immune cells”; in the data set with DSS-induced colitis [6] (10 mg/kg), “moderate improvement”.

The values above are taken from paper PMC10755797 (The Journal of Biological Chemistry, 2023).
